MrgX1 PAM = human MrgX1 positive allosteric modulation, primary screen; MrgX1-HEK293, Fluo-4 calcium flux, FDSS; stronger effect = higher value; 310,000 tested, 0.63% active; AID 588675; Q96LB2; B-score at 10 µM;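 active = plate-corrected calcium response at least 3 library SD above typical, normal starting fluorescence, not activating the receptor alone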;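 also: compound read alongside a low EC10 to EC30 dose of BAM8-22 agonist; peak minus trough fluorescence over baseline measured at the second addition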
Target sequence (Q96LB2 whole entry, looked up): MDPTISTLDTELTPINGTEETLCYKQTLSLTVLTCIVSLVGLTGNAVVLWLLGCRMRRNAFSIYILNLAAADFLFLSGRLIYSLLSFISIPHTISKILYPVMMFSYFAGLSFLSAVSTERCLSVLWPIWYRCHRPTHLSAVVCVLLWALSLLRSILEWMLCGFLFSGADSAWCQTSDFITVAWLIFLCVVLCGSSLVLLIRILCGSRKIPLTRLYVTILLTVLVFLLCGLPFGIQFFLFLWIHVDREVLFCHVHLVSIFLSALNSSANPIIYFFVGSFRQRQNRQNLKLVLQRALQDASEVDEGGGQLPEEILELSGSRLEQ
MrgX1 antagonist = blocks BAM8-22 activation of human MrgX1 receptor; Q96LB2; MRGX1-HEK293 calcium flux, Fluo-4, BAM8-22 antagonism; stronger effect = lower value; AID 588676; B-score at 10 µM; 310,000 tested, 1.3% active;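 active = calcium-response B-score plate-corrected more than 3 library SD below zero, starting fluorescence within 5 deviations, no agonist response on first addition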;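 also: peak minus trough fluorescence over baseline after final BAM8-22 challenge near maximal dose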
RGS4 block = human RGS4 inhibition | HEK293 M3R/RGS4 inducible, Fluo-4 calcium flux; stronger effect = higher value; triggered by carbachol at its EC20 | B-score at 10 µM | 310,000 tested, 0.45% active;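 active = B-score, a plate-corrected calcium signal, over three deviations above library mean, with baseline fluorescence within five deviations of library mean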;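 also: RGS4 expression induced by doxycycline in cells with stable M3 receptor; B-score is computed from the integrated fluorescence ratio over baseline after carbachol; higher B-score means a larger calcium signal and so more RGS4 inhibition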
Target sequence (P49798 whole entry, looked up): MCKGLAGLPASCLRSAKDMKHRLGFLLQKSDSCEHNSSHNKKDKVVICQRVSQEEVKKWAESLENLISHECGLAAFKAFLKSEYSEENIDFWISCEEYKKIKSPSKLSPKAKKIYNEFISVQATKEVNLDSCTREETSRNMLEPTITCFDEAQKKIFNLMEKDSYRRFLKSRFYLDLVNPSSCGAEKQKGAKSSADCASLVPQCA
MrgX1 ag = human MrgX1 receptor agonism, primary screen; Q96LB2; 310,000 tested, 0.44% active; AID 588627; MrgX1-HEK293 cells, Fluo-4 calcium fluorescence, agonist mode; stronger effect = higher value; B-score at 10 µM;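 active = calcium response B-score plate-corrected fluorescence ratio at least 3 library SD, with starting fluorescence B-score inside 5 SD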
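Assay system: stable human MrgX1 HEK293 cell line. Quantity: 15,000 cells per well. Schedule: cells plated overnight, dye loaded 0.5 h 37 °C, 0.5 h room temperature. Detection: Fluo-4 NW calcium-flux fluorescence, kinetic read. Read-out basis: peak-minus-minimum fluorescence over baseline, converted to B scores. Control set: positive and negative control wells on each plate.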
RGS4 pot = potentiators or activators of RGS4. HEK293 M3R/inducible RGS4, carbachol calcium flux Fluo4; stronger effect = lower value. B-score at 10 µM. 310,000 tested, 0.92% active;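 active = B-score of the integrated calcium signal more than 4 SD below the library mean, with starting fluorescence not abnormally high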;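 also: negative B-score means reduced calcium response which marks RGS4 activation or potentiation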
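test system = M3R-expressing HEK293 line, RGS4 induced by doxycycline | probe or stimulus = carbachol at ECmax as muscarinic agonist stimulus | timing = dye loading 30 min 37 °C, buffer rest 30 min RT | signal = calcium dye Fluo4 fluorescence | evaluation = B score from integrated fluorescence ratio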
Starred values were filed as active, the others as inactive; i = inactive; · = not tested or not shown. In the library only some 3.5% were active in any assay of this set; here they are far more common.

SMILES	MrgX1 PAM	MrgX1 antagonist	RGS4 block	MrgX1 ag	RGS4 pot
C#CCN1C(=O)S/C(=C/C=C/c2ccc(N(C)C)cc2)C1=O	i	-5.3*	·	i	·
CN(C)CCCNS(=O)(=O)c1ccc(NC2CCCCCC2)c([N+](=O)[O-])c1	i	i	i	i	i
CC(C)(C)C(=O)NC(=S)NNC(=O)c1ccc(Cl)cc1Cl	i	i	i	i	-7*
CC(=O)c1ccc(Nc2cc(C)nc3c(C)cccc23)cc1	i	i	i	i	i
O=C(CCN1CCN(C/C=C/c2ccccc2)CC1)Nc1ccccc1	i	i	i	i	i
C[N+]1(CCOC(=O)C2(c3ccccc3)CCCC2)CCCCC1	i	i	i	i	-7.5*
O=[N+]([O-])CC(c1ccc(F)cc1)c1c[nH]c2ccccc12 (configuration not stated)	6.5*	i	i	i	i
COC(=O)[C@@H](NCc1cccc(CN[C@H](C(=O)OC)c2ccccc2)c1)c1ccccc1	i	i	i	i	i
O=C(CSCC(=O)N1CCCCC1)OCC(=O)c1c[nH]c2ccccc12	i	i	i	i	i
CC1CCC(C(C)C)C(OP(=O)(c2ccc(N(C)C)cc2)C(O)c2cccnc2)C1 (configuration not stated)	i	-8.7*	i	i	i
CC(C)CC(=O)NC(=S)Nc1nc(-c2cccc3ccccc23)cs1	i	i	i	i	-7.1*
Cc1ccc(-c2csc(Nc3ccc(C(=O)O)cc3)[n+]2Cc2ccccc2)cc1	9.1*	i	i	i	i
COc1ccc(OC)c(NC(=O)CCN2CC(C)OC(C)C2)c1 (configuration not stated)	i	i	i	i	i
CC(C)(C)C(=O)O/N=C(\N)c1c(Cl)cccc1Cl	i	i	i	i	-9.1*
Cc1ccc(-n2ncc3c(N4CCCC4)ncnc32)c(C)c1	i	i	i	i	i
CC1CC(C)CN(C(=O)CSc2nc(Cc3cccs3)nc3ccccc23)C1 (configuration not stated)	i	i	i	i	-7.1*
Cc1ccc(-n2c(C)cc(/C=C3\NC(=O)NC3=O)c2C)c(C)c1	i	i	i	i	-7.6*
COC1(OC)C(/C=C/c2ccc(Cl)cc2)C(C#N)(C#N)C1(OC)OC (configuration not stated)	8.5*	i	i	i	i
O=C(Cc1ccccc1[N+](=O)[O-])Nc1ccc(S(=O)(=O)N2CCCC2)cc1	i	i	i	i	i
CC1CCCCN1C(=O)CSc1nc(C2CC2)nc2c1cnn2-c1ccccc1 (configuration not stated)	i	i	i	i	-7*
CC(SC#N)C(=O)C12CC3CC(CC(C3)C1)C2 (configuration not stated)	i	-5.1*	i	i	i
O=C(COc1ccccc1C(=O)c1cnn(-c2ccccc2)c1)Nc1ccccc1	i	i	i	i	i
COc1ccc(-c2csc3nc(C)nc(N4CCN(C(C)=O)CC4)c23)cc1OC	i	i	i	i	i
COc1ccccc1C(=O)NC(=Nc1nc2ccccc2o1)NC(=O)c1ccccc1OC	i	i	i	i	-7.2*
O=Cc1nc(-c2ccccc2Cl)n2ccccc12	i	-6.3*	i	i	i
SMILES	MrgX1 PAM	MrgX1 antagonist	RGS4 block	MrgX1 ag	RGS4 pot
Cc1cc(C)c(OCC(=O)Nc2ccc(NC(=O)c3ccco3)cc2)c([N+](=O)[O-])c1	i	i	·	i	·
Cc1cc(C)n(/N=C/c2ccccc2O)c(=O)c1	i	i	i	i	i
O=C(CC(=O)N/N=C/c1ccc(C(=O)O)cc1)NCCc1ccccc1	i	i	i	i	i
CCOC(=O)CSc1nc(N)c(C#N)c(-c2cccs2)c1C#N	i	i	i	i	i
O=c1[nH]c(-c2ccccn2)nc2sc(-c3ccccc3)cc12	·	·	i	·	i
Cc1ccc(NC(=O)CC2Oc3ccc(C)cc3NC2=O)c(C)c1 (configuration not stated)	i	i	i	i	i
CCCCc1ccc(C2C(C#N)=C(N)SC(N)=C2C#N)s1	i	-9.6*	·	i	·
COc1ccc(C(=O)Cn2nnc(-c3cccs3)n2)cc1	i	i	i	i	i
CC1CCN(CCCOc2ccc(Cl)cc2Br)CC1	i	i	i	i	i
CC(C)Sc1nnc([C@H](Cc2c[nH]c3ccccc23)NC(=O)OC(C)(C)C)o1	i	i	i	i	i
CCCCN(CC)CCCNC(=O)c1cc2c(=O)n(C)c3ccccc3c2n1C	i	-5.5*	i	i	i
O=C(NCCN1CCOCC1)c1ccc2c(c1)N(Cc1ccc(Cl)cc1)C(=O)CS2	i	i	i	i	-7.3*
CCN(CC)Cc1nc2c(c(=O)[nH]1)C1(CCCCC1)Cc1ccccc1-2	i	i	i	i	i
CCOC(=O)C1=C(O)c2ccccc2C(=O)/C1=C\c1ccc(C)cc1	i	i	·	28*	·
CC(C)CCN1C(=O)c2ccc(C(=O)Nc3ccccc3C(=O)O)cc2C1=O	i	i	i	i	-7.1*
O=S(=O)(Nc1ncnc2sc3c(c12)CCC3)c1ccc(Cl)s1	i	i	i	i	i
CC1CCCCN1CCNC(=O)c1ccc2c(c1)N(Cc1ccccc1F)C(=O)c1ccccc1S2=O (configuration not stated)	i	i	i	i	-7.4*
Cc1cccc2nc(CSc3nnc4ccccn34)cn12	i	i	i	i	i
COc1ccc(C(=O)Cc2ccc3c(c2)OCO3)c(O)c1	i	i	i	i	i
CCCCNc1c(-c2ccc(OC)c(SC3CCCCC3)c2)nc2cnccn12	i	i	i	i	-10*
CC(/C=N/NC(=O)Cc1cccn1C)=C\c1ccccc1	12*	i	i	i	i
CCOC(=O)CNC(=O)N1CCCC(N(C)CCc2ccccc2)C1 (configuration not stated)	i	i	i	i	i

Compound activity from PubChem.
